Source: ChEMBL document CHEMBL1125553, “Bioisosteric replacement of the alpha-amino carboxylic acid functionality in 2-amino-5-phosphonopentanoic acid yields unique 3,4-diamino-3-cyclobutene-1,2-dione containing NMDA antagonists” (J Med Chem, 1992)

What was measured:
[1] = biological target: Glutamate NMDA receptor; test: The compound was tested for its affinity against N-methyl-D-aspartate glutamate receptor in rats using [3H]CPP as radioligand
Method in brief: (§1)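 Rat brain crude synaptic membranes treated with 0.04% Triton X-100 and stored frozen at -70 °C. Before use they were thawed, washed once in Tris HCl buffer and resuspended at 0.3–0.5 mg protein/mL (Lowry). NMDA receptor affinity was measured as displacement of [3H]CPP binding to these membranes.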

[2] = species: Mus musculus; test: (§2) Effective dose against NMDA-induced lethality in male Swiss-albino mice; type: ADME, organism-based; conditions: in vivo
[3] = biological target: Glutamate NMDA receptor; test: Inhibition of [3H]CPP binding to rat N-methyl-D-aspartate glutamate receptor; type: protein-complex assay; method in brief: as §1
[4] = species: Mus musculus; test: Effective dose against NMDA-induced lethality in male Swiss-albino mice was determined at a concentration of 50 uM; type: organism-based; conditions: in vivo
[5] = biological target: Glutamate receptor ionotropic, kainate; test: Compound was tested or its affinity against ionotropic glutamate receptor ionotropic kainate in rats
[6] = biological target: T1, Glutamate receptor ionotropic, AMPA (Rattus norvegicus, UniProt P19490+P19491+P19492+P19493); test: The compound was tested for its affinity against AMPA receptor in rats
[7] = species: Rattus norvegicus; test: Ability to displace [3H]TCP from rat brain; type: functional
[8] = biological target: Glutamate NMDA receptor; test: Compound tested for affinity towards N-methyl-D-aspartate glutamate receptor by measuring their ability to displace [3H]TCP from rat brain
[9] = species: Mus musculus; test: as §2; type: functional
[10] = biological target: T2, Glutamate NMDA receptor (Rattus norvegicus) (UniProt P35439+Q00959+Q00960+Q00961+Q62645+Q8VHN2+Q9R1M7); test: The compound was tested for its affinity against N-methyl-D-aspartate glutamate receptor in rats using [3H]CPP as uM; conditions: concentration not given here
Method in brief: (§3)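 Rat brain crude synaptic membranes, Triton X-100 treated, frozen at -70 °C, thawed, washed once, resuspended in Tris HCl buffer at 0.3–0.5 mg protein/mL (Lowry). NMDA receptor affinity measured by displacement of [3H]CPP binding.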

[11] = biological target: T2, Glutamate NMDA receptor (Rattus norvegicus); test: The compound was tested for the inhibition of N-methyl-D-aspartate glutamate receptor in rats using [3H]CPP as uM; conditions: concentration not given here; method in brief: as §3
[12] = biological target: T1, Glutamate receptor ionotropic, AMPA; test: Compound was tested or its affinity against AMPA receptor in rats
[13] = biological target: T2, Glutamate NMDA receptor (Rattus norvegicus); test: The compound was tested for the inhibition of N-methyl-D-aspartate glutamate receptor in rats using [3H]-CPP as uM; conditions: concentration not given here; method in brief: as §3

## Nc1c(NCCP(=O)(O)O)c(=O)c1=O
[1]
  IC50: 0.47 µM
[2]
  ED50: 29 mg/kg

## NS(=O)(=O)c1cccc2c1c([N+](=O)[O-])cc1nc(O)c(O)nc12 [NBQX]
[3]
  IC50: > 10 µM

## CN(CCP(=O)(O)O)c1c(N)c(=O)c1=O
[1]
  IC50: 1 µM
[4]
  Inhibition: 50%

## Nc1c(NCC(=O)O)c(=O)c1=O
[5]
  IC50: > 100 µM
[6]
  IC50: > 100 µM

## Nc1c(NCCn2oc(=O)[nH]c2=O)c(=O)c1=O
[3]
  IC50: 5.2 µM
[5]
  IC50: > 100 µM
[6]
  IC50: > 100 µM

## Nc1c(NCCC(=O)O)c(=O)c1=O
[7]
  IC50: 941 µM

## O=C(O)C1CN(CCCP(=O)(O)O)CCN1 (stereo not drawn)
[8]
  IC50: 45 µM

## CCOC(=O)C/N=c1\c(O)c(O)c1=N
[3]
  IC50: 190 µM

## NC(CCCCCP(=O)(O)O)C(=O)O (stereo not drawn) [AP-7]
[3]
  IC50: 0.39 µM
[9]
  ED50: 38 mg/kg

## N[C@@H](Cn1oc(=O)[nH]c1=O)C(=O)O [QUISQUALATE]
[3]
  IC50: > 100 µM

## O=C(O)CCNc1c(O)c(=O)/c1=N\Cc1ccccc1
[3]
  IC50: > 100 µM

## Nc1c(NCP(=O)(O)O)c(=O)c1=O
[1]
  IC50: > 10 µM
[2]
  ED50: > 100 mg/kg

## Nc1c(NCCCCP(=O)(O)O)c(=O)c1=O
[10]
  inhibition: 68%
[2]
  ED50: > 30 mg/kg

## Nc1c(NCCCP(=O)(O)O)c(=O)c1=O
[1]
  IC50: 2.6 µM
[2]
  ED50: > 100 mg/kg

## C/N=c1\c(O)c(O)\c1=N/CCC(=O)O
[3]
  IC50: 20 µM

## C=C(C)CN(CC(=O)O)c1c(N)c(=O)c1=O
[5]
  IC50: > 100 µM
[11]
  inhibition: 46%
[6]
  IC50: > 100 µM

## C=CCN(CC(=O)O)c1c(N)c(=O)c1=O
[3]
  IC50: 10 µM
[5]
  IC50: > 100 µM
[12]
  IC50: > 100 µM

## Nc1c(N(CC(=O)O)Cc2ccccc2)c(=O)c1=O
[5]
  IC50: > 100 µM
[6]
  IC50: > 100 µM
[13]
  inhibition: 50%
